# Laboratory results taken from ChEMBL document CHEMBL4017544 (J Med Chem, 2017).
# Activity calls are given as the source filed them. The rule behind the calls is not given here.
# Assays:
# Mus musculus [1] = experiment: Renoprotective activity in db/db mouse assessed as reduction in fused podocytes at 1 to 2 mg/kg, ip administered trice per week for 12 consecutive weeks measured at 11 weeks post dose by TEM microscopic analysis; type: functional, organism-based
# Summary of the method: (§1)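 Male db/db mice (8 weeks old) were dosed i.p. three times weekly for 12 weeks in 5% Tween-80/0.9% saline, n = 6. Kidney tissue was fixed in 3% glutaraldehyde, cut into 80 nm ultrathin sections and examined by TEM. GBM thickness was measured at 30 random locations from three sections per kidney and averaged per mouse.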
# Mus musculus [2] = experiment: Renoprotective activity in db/db mouse assessed as reduction in thickening of capillary walls in glomeruli at 1 to 2 mg/kg, ip administered trice per week for 12 consecutive weeks measured at 11 weeks post dose by H/E-staining based microscopic analysis; type: functional, organism-based
# Summary of the method: (§2)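 Male db/db mice, 8 weeks old, were randomized and dosed i.p. three times weekly for 12 weeks (vehicle: 5% Tween-80 in 0.9% saline; n = 6 per group). Kidneys were fixed in 4% PFA and paraffin-embedded. 5 μm sections were stained with HE, PAS or Masson's trichrome and examined at ×400.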
# [3] = Drug level in Sprague-Dawley rat liver at 30 mg/kg, ip measured at 90 mins by LC-MS/MS analysis; type: ADME, organism-based; conditions: read-out: Drug uptake
# Summary of the method: (§3)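 Rats given a single ip injection, 20 mg/kg (0.04 mmol) of CDDO-Me or 30 mg/kg (0.04 mmol) of the prodrug; heart, kidney and liver collected over time; parent compound and liberated CDDO-Me measured by LC-MS/MS.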
# Mus musculus [4] = experiment: Antidiabetic nephropathic activity in db/db mouse assessed as reduction in urine albumin to creatinine ratio at 1 to 2 mg/kg, ip administered thrice per week for 12 consecutive weeks measured at 24 hrs post 11 week administration; type: functional, organism-based
# Summary of the method: (§4)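 Male db/db mice, 8 weeks old, randomized; ip vehicle (5% Tween-80 in 0.9% saline) or drug three times weekly for 12 weeks, n = 6 per group. After 11 weeks, 24 h urine collected for volume, albumin and creatinine, with UACR calculated; blood then sampled for plasma BUN and uric acid. Mean ± SD, one-way ANOVA with Tukey test.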
# Mus musculus [5] = experiment: Renoprotective activity in db/db mouse assessed as reduction in glomerular basement thickening at 1 to 2 mg/kg, ip administered trice per week for 12 consecutive weeks measured at 11 weeks post dose by TEM microscopic analysis; type: functional, organism-based; summary of the method: as §1
# [6] = target: Kelch-like ECH-associated protein 1 (Homo sapiens) (UniProt Q14145); experiment: Inhibition of Keap1/Nrf2 (unknown origin) interaction transfected in HEK293 cells assessed as increase in cytosolic HO-1 levels after 48 hrs by Western blot analysis; type: cell-based
# Summary of the method: (§5)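 HEK293 cells grown in high-glucose DMEM with 10% FBS were treated in triplicate at 200 or 1000 nM for 48 h. Nuclear and cytosolic Nrf2, HO-1 and cytoplasmic NQO1 were measured by western blot with specific antibodies, with TBP and β-actin among the probed proteins. The nuclear/cytosolic Nrf2 ratio was derived from these blots. Three independent experiments, mean ± SD.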
# Mus musculus [7] = experiment: Toxicity in db/db mouse assessed as effect on water consumption at 1 to 2 mg/kg, ip administered thrice per week for 12 consecutive weeks measured every other day; type: organism-based; conditions: in vivo
# Summary of the method: (§6)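 Male db/db mice (8 weeks old, specific pathogen-free, normal chow and filtered water ad libitum) were randomized and dosed i.p. three times weekly for 12 consecutive weeks; vehicle was 5% Tween-80 in 0.9% saline. Body weight and food and water consumption were recorded every other day.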
# Mus musculus [8] = experiment: Antidiabetic nephropathic activity in db/db mouse assessed as reduction in 24 hrs urine volume at 1 to 2 mg/kg, ip administered thrice per week for 12 consecutive weeks measured at 11 weeks post dose; type: functional, organism-based; summary of the method: as §4
# [9] = Drug level in Sprague-Dawley rat heart at 30 mg/kg, ip measured at 90 mins by LC-MS/MS analysis; type: ADME, organism-based; conditions: read-out: Drug uptake; summary of the method: as §3
# Mus musculus [10] = experiment: Antidiabetic nephropathic activity in db/db mouse assessed as reduction in urinary albumin at 1 to 2 mg/kg, ip administered thrice per week for 12 consecutive weeks measured at 24 hrs post 11 week administration; type: functional, organism-based; summary of the method: as §4
# Mus musculus [11] = experiment: Cardioprotective activity in C57BL/6 db/db mouse assessed as reduction in apoptotic cardiomyocyte levels at 1 to 2 mg/kg, ip administered for 12 weeks by TUNNEL assay; type: functional, organism-based
# Summary of the method: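 db/db mice, 8 weeks old, with C57BL/6 controls; ip vehicle or drug for 12 weeks, n = 6 per group. Heart sections (5 μm) from paraformaldehyde-fixed, paraffin-embedded tissue analysed by TUNEL; percentage of apoptotic cardiomyocytes from three sections per mouse; mean ± SD from two separate experiments.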
# [12] = target: Kelch-like ECH-associated protein 1 (Homo sapiens) (UniProt Q14145); experiment: Inhibition of Keap1/Nrf2 (unknown origin) interaction transfected in HEK293 cells assessed as increase in nuclear to cytosolic Nfr2 ratio after 48 hrs by Western blot analysis; type: cell-based; summary of the method: as §5
# Mus musculus [13] = experiment: Renoprotective activity in db/db mouse assessed as […] in number of intraglomerular mesangial cells at 1 to 2 mg/kg, ip administered trice per week for 12 consecutive weeks measured at 11 weeks post dose by H/E-staining based microscopic analysis; type: functional, organism-based; summary of the method: as §2
# Mus musculus [14] = experiment: Toxicity in db/db mouse assessed as effect on food consumption at 0.65 mg/kg, ip administered trice per week for 12 consecutive weeks measured every other day; type: organism-based; conditions: in vivo; summary of the method: as §6
# Mus musculus [15] = experiment: Toxicity in db/db mouse assessed as increase in body weight at 0.65 mg/kg, ip administered thrice per week for 12 consecutive weeks measured every other day (reference value: 15%); type: organism-based; conditions: in vivo; summary of the method: as §6
# Mus musculus [16] = experiment: Antidiabetic nephropathic activity in db/db mouse assessed as increase in urinary creatinine at 0.65 mg/kg, ip administered thrice per week for 12 consecutive weeks measured at 24 hrs post 11 week administration; type: functional, organism-based; summary of the method: as §4
# Mus musculus [17] = experiment: Renoprotective activity in db/db mouse assessed as reduction in mesangial expansion at 0.65 mg/kg, ip administered trice per week for 12 consecutive weeks measured at 11 weeks post dose by TEM microscopic analysis; type: functional, organism-based; summary of the method: as §1
# [18] = target: Kelch-like ECH-associated protein 1 (Homo sapiens) (UniProt Q14145); experiment: Inhibition of Keap1/Nrf2 (unknown origin) interaction transfected in HEK293 cells assessed as increase in nuclear to cytosolic Nfr2 ratio at 200 to 1000 nM after 48 hrs by Western blot analysis; type: cell-based; summary of the method: as §5
# [19] = Drug level in Wistar rat kidney homogenates treated with 1-Hydroxyl-2-cyano-3-(4-(methyl-L-glutaminate-N5-yl)-benzyloxy)-12-oxo-oleana-2(3),9(11)-dien-28-oic Acid Methyl Ester assessed as GGT-mediated metabolite formation at 100 uM after 8 hrs by HPLC analysis; type: ADME, tissue-based; conditions: tissue homogenate
# Summary of the method: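 Plasma, and kidney and liver homogenates in PBS, from three Wistar rats; substrate added at 100 μM at 37 °C; metabolite measured by HPLC every 60 min for 8 h; mean ± SD of three experiments.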
# Mus musculus [20] = experiment: Anti-diabetic nephropathic activity in db/db mouse assessed as reduction in 24 hr urine volume at 0.65 mg/kg, ip administered trice per week for 12 consecutive weeks measured at 11 weeks post dose; type: functional, organism-based; summary of the method: as §4
# Mus musculus [21] = experiment: Renoprotective activity in db/db mouse assessed as reduction of fibrosis in glomeruli at 0.65 mg/kg, ip administered trice per week for 12 consecutive weeks measured at 11 weeks post dose by H/E-staining based microscopic analysis; type: functional, organism-based; summary of the method: as §2
# Mus musculus [22] = experiment: Renoprotective activity in db/db mouse assessed as […] in number of intraglomerular mesangial cells at 0.65 mg/kg, ip administered trice per week for 12 consecutive weeks measured at 11 weeks post dose by H/E-staining based microscopic analysis; type: functional, organism-based; summary of the method: as §2
# Chain of Kelch-like ECH-associated protein 1 (Homo sapiens) (Q14145 whole entry): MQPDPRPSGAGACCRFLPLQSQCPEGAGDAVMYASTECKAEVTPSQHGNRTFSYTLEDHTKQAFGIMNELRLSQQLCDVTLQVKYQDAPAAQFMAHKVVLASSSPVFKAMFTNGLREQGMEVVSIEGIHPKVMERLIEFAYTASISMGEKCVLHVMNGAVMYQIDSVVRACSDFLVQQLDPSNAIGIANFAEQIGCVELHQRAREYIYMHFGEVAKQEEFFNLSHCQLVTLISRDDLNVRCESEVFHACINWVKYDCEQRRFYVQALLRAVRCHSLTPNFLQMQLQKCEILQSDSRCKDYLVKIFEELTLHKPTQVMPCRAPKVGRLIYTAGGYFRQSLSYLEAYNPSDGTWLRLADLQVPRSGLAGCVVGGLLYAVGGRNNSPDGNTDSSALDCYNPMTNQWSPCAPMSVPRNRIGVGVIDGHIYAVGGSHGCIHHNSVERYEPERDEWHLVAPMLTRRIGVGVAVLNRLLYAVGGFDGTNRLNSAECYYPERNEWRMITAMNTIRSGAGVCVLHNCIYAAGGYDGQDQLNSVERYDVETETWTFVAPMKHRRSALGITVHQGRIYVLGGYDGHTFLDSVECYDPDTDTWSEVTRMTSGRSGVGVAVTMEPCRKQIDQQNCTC
compound,measurement,setting,value
COC(=O)[C@@H](N)CCC(=O)Nc1ccc(COC2=C(C#N)[C@H](O)[C@]3(C)C4=CC(=O)[C@@H]5[C@@H]6CC(C)(C)CC[C@]6(C(=O)OC)CC[C@@]5(C)[C@]4(C)CC[C@H]3C2(C)C)cc1,Activity,Mus musculus [1],Active
same,Activity,Mus musculus [2],Active
same,concentration at 1.5 h,[3],6040 ng/g
same,Activity,Mus musculus [4],Active
same,Activity,Mus musculus [5],Active
same,inhibition,[6],Dose-dependent effect
same,Activity,Mus musculus [7],Non-Toxic
same,Activity,Mus musculus [8],Active
same,concentration at 1.5 h,[9],1310 ng/g
same,Activity,Mus musculus [10],Active
same,Activity,Mus musculus [11],Active
same,inhibition,[12],Dose-dependent effect
same,Activity,Mus musculus [13],Active
COC(=O)[C@]12CCC(C)(C)C[C@H]1[C@H]1C(=O)C=C3[C@@]4(C)C=C(C#N)C(=O)C(C)(C)[C@@H]4CC[C@@]3(C)[C@]1(C)CC2 [BARDOXOLONE METHYL],Activity,Mus musculus [14],Non-Toxic
same,Activity,Mus musculus [15],11.3%
same,Activity,Mus musculus [16],Active
same,Activity,Mus musculus [17],Active
same,inhibition,[18],Active
same,Drug metabolism,[19],Metabolite_Detected
same,Activity,Mus musculus [20],Active
same,Activity,Mus musculus [21],Active
same,Activity,Mus musculus [22],Active
